Paper PMC12815959 (Nature Communications, 2025)

How the values were obtained:
[1] = target: T1, lipopolysaccharide-responsive beige-like anchor protein (LRBA) (Homo sapiens, UniProt P50851); assay: ITC with purified LRBA PH domain; format: binding
Target sequence in this assay (P50851 2073-2489 limits assumed): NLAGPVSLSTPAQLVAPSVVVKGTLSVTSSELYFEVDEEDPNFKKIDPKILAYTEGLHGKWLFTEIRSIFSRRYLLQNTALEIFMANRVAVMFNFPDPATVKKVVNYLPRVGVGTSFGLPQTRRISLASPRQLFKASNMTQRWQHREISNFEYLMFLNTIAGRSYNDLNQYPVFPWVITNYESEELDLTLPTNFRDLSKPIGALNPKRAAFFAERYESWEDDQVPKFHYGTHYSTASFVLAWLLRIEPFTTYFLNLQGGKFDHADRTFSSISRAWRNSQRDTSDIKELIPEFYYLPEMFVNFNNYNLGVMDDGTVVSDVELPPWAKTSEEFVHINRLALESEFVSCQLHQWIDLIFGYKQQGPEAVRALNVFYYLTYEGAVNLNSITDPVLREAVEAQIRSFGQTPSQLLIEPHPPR

[2] = target: T1, lipopolysaccharide-responsive beige-like anchor protein (LRBA); assay: Nluc complementation with purified LRBA PH; format: cell-based
In short: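 HEK293T cells were transfected with three plasmids and treated with test compound in DMEM assay medium at 250.00, 100.00, 33.30, 10.00, 3.33, 1.00, 0.33, 0.10, 0.03 and 0.01 μM. Inhibition of the CTLA4–LRBA interaction was read as the Nluc/Firefly luciferase ratio by dual-luciferase assay. In the cell-free format, Flag-purified Sm-LRBA PH was preincubated with compound for 2 h at 25 °C. Myc-purified CTLA4 CT-Lg was then added for 18 h at 25 °C.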
Target sequence in this assay (P50851 2073-2489): as the sequence (P50851 2073-2489 limits assumed) above
Target sequence in this assay (P16410 36-223, further chain): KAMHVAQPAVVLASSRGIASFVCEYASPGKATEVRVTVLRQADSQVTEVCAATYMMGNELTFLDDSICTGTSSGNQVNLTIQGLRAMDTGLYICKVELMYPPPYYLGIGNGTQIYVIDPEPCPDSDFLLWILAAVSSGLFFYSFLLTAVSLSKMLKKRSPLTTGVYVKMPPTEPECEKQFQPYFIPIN

Row | Compound | Kd [1] [µM] | IC50 [2] [µM]
1 | c1ccc2ncc(-c3ccnc(N4CCNCC4)n3)cc2c1 [LC427, 3-(2-(piperazin-1-yl)pyrimidin-4-yl) quinoline] | 19.6 | –
2 | NCC1CCN(c2nccc(-c3ccc4ccccc4c3)n2)CC1 [WAY-262611] | – | 0.34
